Experimental data published in ChEMBL document CHEMBL1154198, “Chemical genetics of Plasmodium falciparum” (Nature, 2010).
pEC50: −log10 of the molar value.

Tests used:
Plasmodium falciparum [1] = experiment: ST_JUDE: Cytotoxicity against Plasmodium falciparum K1; format: functional, organism-based
Summary of the method: (§1)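 Asexual P. falciparum grown in human erythrocytes, exposed to compounds for 72 h, and growth read as the DNA quantity in treated versus control cultures. Dose-response run at 12 concentrations from 10 μM to 5 nM.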

Plasmodium falciparum [2] = experiment: ST_JUDE: Cytotoxicity against Plasmodium falciparum V1/S; format: functional, organism-based
Plasmodium falciparum [3] = experiment: ST_JUDE: Plasmodium falciparum K1 EC50 (uM) as measured by SYBR green dye; format: functional, organism-based
Plasmodium falciparum [4] = experiment: ST_JUDE: Cytotoxicity against Plasmodium falciparum 3D7; format: functional, organism-based; summary of the method: as §1
Leishmania major = experiment: ST_JUDE: Cytotoxicity using Alamar Blue to measure viability of Leishmania major; format: functional, organism-based
Summary of the method: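 L. major promastigotes; drug susceptibility read with Alamar Blue.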

Plasmodium falciparum [5] = experiment: ST_JUDE: Cytotoxicity against Plasmodium falciparum W2; format: functional, organism-based
[6] = ST_JUDE: Cytotoxicity using luciferase to measure ATP as an indicator of the viability of human epithelial hepatocellular carcinoma cells (HepG2); format: toxicity, cell-based
[7] = ST_JUDE: Cytotoxicity using luciferase to measure ATP as an indicator of the viability of human foreskin fibroblast cells (BJ); format: toxicity, cell-based
Plasmodium falciparum [8] = experiment: ST_JUDE: Cytotoxicity against Plasmodium falciparum D10 transfected with yeast DHOD; format: functional, organism-based
Toxoplasma gondii = experiment: ST_JUDE: Growth inhibition of to Toxoplasma gondii, in human U-2OS cells, as measured by luciferase.; format: functional, organism-based; details: RH, U2OS
Summary of the method: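 T. gondii parasites engineered to express luciferase; drug sensitivity read by luminescence.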

Trypanosoma brucei = experiment: ST_JUDE: Cytotoxicity using luciferase to measure ATP as an indicator of the viability of Trypanosoma brucei; format: functional, organism-based
Plasmodium falciparum [9] = experiment: ST_JUDE: Plasmodium falciparum 3D7 EC50 (uM) as measured by SYBR green dye; format: functional, organism-based
[10] = ST_JUDE: Cytotoxicity using luciferase to measure ATP as an indicator of the viability of human Burkitt''s lymphoma lymphoblast cells (Raji); format: toxicity, cell-based
[11] = ST_JUDE: Cytotoxicity using luciferase to measure ATP as an indicator of the viability of human epithelial embryonic kidney cells (HEK293); format: toxicity, cell-based
Plasmodium falciparum [12] = experiment: ST_JUDE: Cytotoxicity against Plasmodium falciparum SB-A6; format: functional, organism-based
Plasmodium falciparum [13] = experiment: ST_JUDE: Cytotoxicity against Plasmodium falciparum Dd2; format: functional, organism-based

SMILES | pEC50 (Plasmodium falciparum [1]) | pEC50 (Plasmodium falciparum [2]) | pEC50 (Plasmodium falciparum [3]) | pEC50 (Plasmodium falciparum [4]) | pEC50 (Leishmania major) | pEC50 (Plasmodium falciparum [5]) | pEC50 [6] | pEC50 [7] | pEC50 (Plasmodium falciparum [8]) | pEC50 (Toxoplasma gondii) | pEC50 (Trypanosoma brucei) | pEC50 (Plasmodium falciparum [9]) | pEC50 [10] | pEC50 [11] | pEC50 (Plasmodium falciparum [12]) | pEC50 (Plasmodium falciparum [13])
CN1C(=O)/C(=C\c2ccccc2Cl)Sc2ccc(C(=O)NC3CCN(Cc4ccccc4)CC3)cc21 | 5.54 | 5.40 | 6.59 | 5.76 | < 4.74 | < 4.96 | 4.75 | < 4.37 | 5.96 | < 4.63 | 5.46 | 6.56 | < 4.37 | < 4.37 | 6.14 | 5.94
Oc1ccc(Br)cc1CN1CCN(Cc2cccc(F)c2)CC1 | 6.18 | 6.14 | 5.88 | 5.81 | < 4.87 | 5.76 | < 4.50 | < 4.50 | 5.82 | < 4.76 | 4.59 | 5.45 | < 4.50 | < 4.50 | 5.76 | 5.82
COc1ccc(C2CC(=O)C3=C(C2)NC(=O)CC3c2ccc(Br)cc2)cc1OC (centres undefined) | 5.96 | 5.75 | 6.19 | 5.98 | < 4.69 | 5.11 | < 4.32 | < 4.32 | 5.75 | < 4.58 | 4.59 | 5.94 | < 4.32 | < 4.32 | 5.83 | 6.13
CCOc1ccc2nc(C)cc(Nc3ccc(Cl)cc3)c2c1 | 5.39 | 5.56 | 5.87 | 5.97 | 6.42 | 6.12 | 5.14 | 5.06 | 6.27 | < 4.66 | 5.09 | 6.35 | 4.70 | 4.67 | 6.53 | 6.24
COc1ccc(NC(=O)C2c3ccccc3C(=O)N(CC(C)C)C2c2cccs2)cc1Cl (centres undefined) | 6.87 | 6.61 | 6.86 | 6.93 | < 4.76 | 6.26 | < 4.39 | < 4.39 | 6.88 | < 4.66 | 5.58 | 6.93 | < 4.39 | < 4.39 | 6.82 | 6.78
CCOc1ccc(NC(=O)C2c3ccccc3C(=O)N(CC(C)C)C2c2cccs2)cc1 (centres undefined) | 6.53 | 6.30 | 6.83 | 6.59 | < 4.74 | 6.87 | < 4.37 | < 4.37 | 6.43 | < 4.63 | 5.16 | 6.88 | < 4.37 | < 4.37 | 6.45 | 6.44
CO/C(O)=C1\C(C)=NC2=C(C(=O)CC(c3ccc(OC)c(OC)c3)C2)C1c1ccccc1F (centres undefined) | 6.39 | 6.04 | 6.36 | 6.37 | < 4.72 | 6.53 | < 4.35 | < 4.35 | 6.13 | < 4.61 | < 4.37 | 6.30 | < 4.35 | < 4.35 | 6.25 | 6.12
CCCCCOc1ccc(N(C(C)=O)C2=C(N3CCCCC3)C(=O)c3ccccc3C2=O)cc1 | 6.89 | 6.95 | 6.43 | 6.71 | < 4.90 | 6.41 | 5.01 | < 4.53 | 7.21 | < 4.79 | 5.38 | 6.14 | 5.39 | < 4.53 | 6.96 | 6.12
COc1ccc(C2CC3=NC(C)=C(C(=O)OC(C)C)C(c4ccccc4Cl)C3=C(O)C2)cc1OC (centres undefined) | 7.27 | 7.06 | 7.75 | 7.06 | < 4.75 | 7.39 | < 4.39 | < 4.39 | 7.34 | 4.84 | 5.17 | 7.45 | < 4.39 | < 4.39 | 7.46 | 7.24
COc1ccc(C2CC3=NC(C)=C(C(=O)OC(C)C)C(c4ccccc4OC)C3=C(O)C2)cc1OC (centres undefined) | 6.40 | 6.36 | 6.00 | 6.15 | < 4.72 | 6.62 | < 4.35 | < 4.35 | 6.20 | 4.94 | 4.79 | 5.86 | < 4.35 | < 4.35 | 6.44 | 6.09
CCO/C(O)=C1\C(C)=NC2=C(C(=O)CC(c3ccc(OC)c(OC)c3)C2)C1c1ccc([N+](=O)[O-])cc1 (centres undefined) | 6.57 | 6.22 | 6.92 | 6.77 | < 4.73 | 6.62 | < 4.36 | < 4.36 | 6.57 | < 4.62 | 5.08 | 6.75 | < 4.36 | < 4.36 | 6.64 | 6.22
CCCO/C(O)=C1\C(C)=NC2=C(C(=O)CC(c3ccc(OC)c(OC)c3)C2)C1c1ccc(F)cc1 (centres undefined) | 6.92 | 6.81 | 7.62 | 7.02 | < 4.81 | 7.25 | < 4.44 | < 4.44 | 7.24 | < 4.70 | 5.23 | 7.21 | < 4.44 | < 4.44 | 7.22 | 7.02
COc1ccc(C2CC(=O)C3=C(C2)NC(=O)CC3c2ccc(OC)c(OC)c2)cc1 (centres undefined) | 5.82 | < 4.93 | 5.88 | 5.91 | < 4.71 | 5.66 | < 4.34 | < 4.34 | 5.78 | < 4.60 | < 4.36 | 6.04 | < 4.34 | < 4.34 | 5.63 | 5.88
CSc1ccc2ccccc2[n+]1C | 6.23 | 5.74 | 6.05 | 6.23 | < 4.80 | 5.49 | < 4.43 | < 4.43 | 5.95 | < 4.69 | < 4.45 | 5.80 | < 4.43 | < 4.43 | 5.92 | 5.82
CC(O)(c1ccc(Cl)cc1)C(CN1CCCCC1)c1ccccc1 (centres undefined) | 6.19 | 5.88 | 6.57 | 5.66 | < 4.66 | 5.11 | < 4.30 | < 4.30 | 5.27 | < 4.56 | 4.62 | 6.04 | < 4.30 | < 4.30 | 5.37 | 5.90
Cn1c(=O)c2c(-c3ccc(C(C)(C)C)cc3)n(-c3cc(Cl)ccc3O)cc2n(C)c1=O | < 4.99 | 6.01 | 5.91 | < 4.99 | < 4.77 | 6.11 | < 4.40 | < 4.40 | 6.01 | < 4.66 | 5.17 | 5.94 | < 4.40 | < 4.40 | 6.01 | 5.90
CCCO/C(O)=C1\C(C)=NC2=C(C(=O)CC(c3ccc(OC)c(OC)c3)C2)C1c1cccc(C)c1 (centres undefined) | 6.41 | 6.20 | 6.41 | 6.14 | < 4.72 | 5.34 | 4.39 | < 4.35 | 6.34 | < 4.61 | 4.95 | 6.24 | < 4.35 | < 4.35 | 6.53 | 5.87
CCOc1cc2c(cc1OCC)C(c1cc(Cl)ccc1O)NCC2 (centres undefined) | 6.14 | 5.88 | 6.61 | 5.74 | < 4.70 | 6.14 | 4.68 | < 4.33 | 5.45 | < 4.59 | 5.02 | 6.05 | < 4.33 | < 4.33 | 5.46 | 5.70
CCN(C(C)=O)C1=C(N2CCOCC2)C(=O)c2ccccc2C1=O | 6.36 | 6.29 | 6.16 | 6.37 | < 4.86 | < 5.08 | 5.49 | 5.05 | 6.33 | 5.49 | 5.25 | 6.46 | 5.56 | < 4.49 | 6.21 | 6.42
